Test [1] concerns the target T1, Opioid receptors; mu/kappa/delta (Homo sapiens, UniProt P41145+P41143+P35372). The experiment in a line: Opioid receptor agonistic potency in guinea pig ileal longitudinal muscle(GPI) preparation. The format is functional, Cavia porcellus. Particulars: target entry is the homologue from another species. The method in brief:
(§1)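 Guinea pig ileal longitudinal muscle, electrically stimulated twitch. Agonist potency taken as IC50 for twitch inhibition and as potency ratio relative to morphine (morphine = 1). Values are means ± SE, with number of experiments.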

Test [2] deals with Mus musculus. Put plainly: Peak antinociceptive potency of compound, 60 min after peroral administration into mice. The settings on record: po, 1 h. The format is functional. The essentials:
(§2)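 Male Swiss–Webster mice, tail-flick antinociception. Compounds given icv, iv or po, with ED50 taken at peak effect. Some ED50s were estimated from two dose levels. Where drug was insufficient, an approximate range was based on one dose level.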

For test [3], the system named is Mus musculus. The experiment in a line: Peak antinociceptive potency of compound, 20 min after intracerebro ventricular administration into mice. It counts as functional. The essentials:
as §2

Test [4] concerns Mus musculus. Put plainly: Peak antinociceptive potency of compound, 20 min after intravenous administration into mice. It counts as functional. The essentials: as §2
Test [5] is described as follows: (§3) Potency against opioid receptor relative to morphine. It counts as functional. The essentials: as §1
Test [6] deals with Mus musculus. The experiment in a line: Peak antinociceptive potency of compound, 40 min after intracerebro ventricular administration nto mice. The format is functional. The essentials: as §2
The test system of test [7] is Mus musculus. Put plainly: Peak antinociceptive potency of compound, 40 min after intravenous administration into mice. The format is functional. The essentials:
as §2

For test [8], the species on record is Cavia porcellus. The experiment in a line: Antagonistic activity against morphine in guinea pig ileal longitudinal muscle(GPI) preparation. The format is functional, Muscle tissue. The method in brief: (§4)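 Guinea pig ileal longitudinal muscle, electrically stimulated twitch. Antagonism measured against morphine. Ke = [antagonist]/(IC50 ratio − 1); the IC50 ratio is morphine IC50 with antagonist over its control IC50 in the same preparation. Values are means ± SE, with number of experiments.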

The species named for test [9] is Cavia porcellus. Put plainly: Maximum percent inhibition of electrically stimulated twitch in guinea pig ileal longitudinal muscle(GPI) preparation. The format is functional. Particulars: Muscle tissue. The essentials:
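Guinea pig ileal longitudinal muscle, electrically stimulated. Maximum percent inhibition of the twitch determined at 1 μM. Values are means ± SE, with number of experiments.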

Test [10] relates to Mus musculus. The experiment in a line: Peak antinociceptive potency of compound, 40 min after intracerebro ventricular administration into mice. It counts as functional. The method in brief:
as §2

For test [11], the target named is T1, Opioid receptors; mu/kappa/delta. The description is as §3. It counts as functional. The settings on record: Cavia porcellus. The method in brief:
as §1

A short description of test [12]: Antagonistic potency, 120 min after […] administration of compound (91.7 u mol/kg), in mice (tail flick assay). It counts as functional. The essentials:
(§5)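 Male Swiss–Webster mice, tail-flick antinociception. Morphine given sc and tested 30 min after injection. Antagonist given icv (0.01 nmol), iv (18.3 μmol/kg) or po (91.7 μmol/kg), timed so both drugs were at peak (antagonist peaks 60, 90 and 120 min).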

Test [13] in a line: Antagonistic potency, 90 min after intravenous administration of compound (18.3 u mol/kg), in mice (tail flick assay). The format is functional. The method in brief: as §5
Test [14] can be described thus: Antagonistic potency,60 min after intracerebro ventricular administration of compound ([…]), in mice (tail flick assay). The format is functional. The essentials: as §5
On the technique in general: Hot-plate and tail-flick tests time the reaction to a heat stimulus.

For test [15], the system named is Mus musculus. Put plainly: Antagonistic potency, 60 min after intracerebro ventricular administration of compound (0.01n mol), in mice (tail flick assay). The format is functional. The settings on record: central, 1 h. The method in brief:
as §5

For test [16], the system named is Mus musculus. The experiment in a line: Antagonistic potency, 90 min after […] administration of compound (18.3 u mol/kg), in mice (tail flick assay). The format is functional. The settings on record: 1.5 h. The method in brief: as §5
The subject of test [17] is Mus musculus. The experiment in a line: Peak effect of agonistic potency 10 min after intracerebro ventricular administration, in mice (acetic acid writhing assay). The format is functional. The method in brief:
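Mouse acetic acid writhing assay. Compound given icv or po. […] Expressed as nmol/mouse (icv) or […] (po).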
(In general: In writhing tests, fewer writhes than in controls are read as antinociception.)

The subject of test [18] is Mus musculus. The experiment in a line: Dose required to produce equivalent antagonism of morphine activity after peroral administration of compound. The format is functional. The method in brief:
(§6)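 Mouse tail-flick assay against sc morphine. Antagonist dosed icv, iv or po. Equiactive dose calculated as the dose required to double the morphine ED50, [dose/(DR − 1)]. icv doses were also expressed per kg body weight.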

Test [19] is filed under the species Cavia porcellus. Put plainly: Antagonistic activity against morphine in guinea pig ileal longitudinal muscle(GPI) preparation; Agonism was too strong to test for antagonism. The settings on record: Muscle tissue, filed as agonist. It counts as functional. The essentials: as §4
For test [20], the system named is Mus musculus. Put plainly: Dose required to produce equivalent antagonism of morphine activity after intravenous administration of compound. The format is functional. The method in brief:
as §6

Test [21] deals with Mus musculus. The experiment in a line: Antagonistic potency, 120 min after […] administration of compound (91.7u mol/kg), in mice (tail flick assay). The settings on record: 2 h. The format is functional. The essentials:
as §5

Molecules are shown by their SMILES.

The values below come from ChEMBL document CHEMBL1124580, “Opioid agonist and antagonist activities of peripherally selective derivatives of naltrexamine and oxymorphamine” (J Med Chem, 1989).

T1 sequence (P35372 whole entry, looked up): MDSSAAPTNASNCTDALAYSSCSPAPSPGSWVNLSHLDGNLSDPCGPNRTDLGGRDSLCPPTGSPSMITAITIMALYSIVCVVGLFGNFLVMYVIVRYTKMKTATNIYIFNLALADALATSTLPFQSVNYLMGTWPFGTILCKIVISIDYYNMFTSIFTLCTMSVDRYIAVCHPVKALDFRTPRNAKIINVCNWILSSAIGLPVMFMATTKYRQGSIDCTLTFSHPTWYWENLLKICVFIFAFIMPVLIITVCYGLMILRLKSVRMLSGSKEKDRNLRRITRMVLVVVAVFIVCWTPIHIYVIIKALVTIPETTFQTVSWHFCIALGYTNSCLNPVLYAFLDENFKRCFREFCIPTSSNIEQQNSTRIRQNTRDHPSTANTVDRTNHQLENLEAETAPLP
T1 sequence (P41143 whole entry, looked up): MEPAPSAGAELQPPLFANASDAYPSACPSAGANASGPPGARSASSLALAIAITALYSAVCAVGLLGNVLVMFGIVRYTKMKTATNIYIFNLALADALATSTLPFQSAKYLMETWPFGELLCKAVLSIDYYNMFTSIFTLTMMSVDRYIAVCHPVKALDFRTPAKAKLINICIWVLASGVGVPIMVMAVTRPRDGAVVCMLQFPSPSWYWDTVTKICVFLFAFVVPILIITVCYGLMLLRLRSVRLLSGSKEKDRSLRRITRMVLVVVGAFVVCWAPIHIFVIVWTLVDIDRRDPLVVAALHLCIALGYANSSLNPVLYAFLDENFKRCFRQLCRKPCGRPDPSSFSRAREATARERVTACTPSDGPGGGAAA
T1 sequence (P41145 whole entry, looked up): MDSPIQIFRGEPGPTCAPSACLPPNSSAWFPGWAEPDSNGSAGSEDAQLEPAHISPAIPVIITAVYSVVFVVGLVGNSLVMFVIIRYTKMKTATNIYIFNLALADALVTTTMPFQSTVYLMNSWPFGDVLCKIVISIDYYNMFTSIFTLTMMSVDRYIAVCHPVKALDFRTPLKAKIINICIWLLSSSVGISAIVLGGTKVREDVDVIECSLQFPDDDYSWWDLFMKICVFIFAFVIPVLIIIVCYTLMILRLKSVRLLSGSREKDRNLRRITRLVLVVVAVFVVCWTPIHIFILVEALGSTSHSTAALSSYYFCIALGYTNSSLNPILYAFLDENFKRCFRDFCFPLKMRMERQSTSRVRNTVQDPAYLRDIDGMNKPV

In turn, `CN1CC[C@]23c4c5ccc(O)c4O[C@H]2C(NC(=O)/C=C\C(=O)O)CC[C@@]3(O)[C@H]1C5` (some centres not stated) had a 50% inhibitory concentration (IC50) in [1] of 39 nM. For the same molecule, the ED50 in test [2] was determined as 20 µmol/kg; in test [3], 0.17 nM mouse-1; in [4], 11 µmol/kg. Also, in [5], the Ratio is 2.6.

Turning to `CN1CC[C@]23c4c5ccc(O)c4O[C@H]2C(NC(=O)CCC(=O)O)CC[C@@]3(O)[C@H]1C5` (some centres not stated), the ED50 was determined as 0.27 nM mouse-1 in test [6], 9.8 µmol/kg in [7] and 30.3 µmol/kg in [2]. Further, the IC50 in test [1] stood at 144 nM. The Ratio in test [5] was 1.6.

In test [8], `O=C(O)COCC(=O)NC1CC[C@@]2(O)[C@H]3Cc4ccc(O)c5c4[C@@]2(CCN3CC2CC2)[C@H]1O5` (some centres not stated) showed a Ke of 6.2 nM. Besides, the 50% inhibitory concentration (IC50) in test [9] worked out at 38 nM.

In test [1], `CN1CC[C@]23c4c5ccc(O)c4O[C@H]2C(NC(=O)C(N)CC(=O)O)CC[C@@]3(O)[C@H]1C5` (some centres not stated) registered a half-inhibitory concentration (IC50) of 31 nM. The results for the ED50 in test [7] and in test [3] were < 20 µmol/kg and 1110.44 nM mouse-1, respectively. In [5], the Ratio stood at 6.1.

Consider `CN1CC[C@]23c4c5ccc(O)c4O[C@H]2C(NC(=O)COCC(=O)O)CC[C@@]3(O)[C@H]1C5` (some centres not stated), for which, in test [1], the 50% inhibitory concentration (IC50) came out at 27 nM. For the same molecule, the ED50 in [10] is 0.25 nM mouse-1; in [7], < 20 µmol/kg; in [2], > 25 µmol/kg. Also, the Ratio in test [11] was found to be 3.1.

Turning to `O=C(O)CCCC(=O)NC1CC[C@@]2(O)[C@H]3Cc4ccc(O)c5c4[C@@]2(CCN3CC2CC2)[C@H]1O5` (some centres not stated), in test [8], the Ke is recorded as 28 nM. Moreover, the half-inhibitory concentration (IC50) in test [9] amounted to 41 nM.

As for `O=C(O)/C=C/C(=O)NC1CC[C@@]2(O)[C@H]3Cc4ccc(O)c5c4[C@@]2(CCN3CC2CC2)[C@H]1O5` (some centres not stated), the Ke in [8] came out at 8.4 nM. 6 nM corresponded to half-maximal inhibition in [9] (IC50).

Regarding `NC(CC(=O)O)C(=O)NC1CC[C@@]2(O)[C@H]3Cc4ccc(O)c5c4[C@@]2(CCN3CC2CC2)[C@H]1O5` (some centres not stated), the Dose ratio in test [12] was found to be 3; in test [13], 12.2; in test [14], 4.2. The ED50 came to 58 µmol/kg in test [15], 168 µmol/kg in test [16], 0.024 nM mouse-1 in test [17] and 41.4 µmol/kg in test [21]. In addition, the Dose in test [18] was determined as 45.85 µM/kg; in test [20], 1.63 µM/kg. In test [19], the Ke result was “Agonism was too strong to test for antagonism”. Moreover, the IC50 in [9] was 7.4 nM.

Regarding `O=C(O)CNC1CC[C@@]2(O)[C@H]3Cc4ccc(O)c5c4[C@@]2(CCN3CC2CC2)[C@H]1O5` (some centres not stated), in [8], the Ke is on record as 24.4 nM. Further, the IC50 in test [9] was found to be 37 nM.

For `CN1CC[C@]23c4c5ccc(O)c4O[C@H]2C(NC(=O)/C=C/C(=O)O)CC[C@@]3(O)[C@H]1C5` (some centres not stated), the IC50 in test [1] stood at 130 nM. Also, in [5], the Ratio was found to be 1.5.

`O=C(O)CCC(=O)NC1CC[C@@]2(O)[C@H]3Cc4ccc(O)c5c4[C@@]2(CCN3CC2CC2)[C@H]1O5` (some centres not stated) yielded a Ke in [8] of 24.8 nM. The concentration for half-maximal inhibition (IC50) in test [9] came out at 56 nM.

For orientation: IC50 means the concentration at which inhibition is half-maximal. A lower IC50 goes with greater potency.
